This note sets out measurements from article PMC3574227 (Journal of medicinal chemistry, 2013).

In test [1] the test system is human plasma. As to the kind of experiment: Prothrombin time. As to conditions: citrated human plasma. The gist of the method: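 One-stage recalcification PT on a fibrometer. Test compound was made up in citrated pooled normal human plasma and held 30 s at 37 °C. Clotting was then started with prewarmed reconstituted thromboplastin-D. Clotting time was plotted against concentration and fitted to a quadratic trend line, from which the concentration doubling clotting time was taken.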

Test [2] has as its system human plasma. As to the kind of experiment: Activated partial thromboplastin time. The following applies: for concentration required for a 2-fold increase in APTT: citrated human plasma.
In another test the target is human factor XIa (Homo sapiens, UniProt P03951). As to the kind of experiment: Direct inhibition of FXIa, chromogenic substrate. It counts as biochemical.
The target of another test is factor IXa (Homo sapiens, UniProt P00740). Put plainly: Chromogenic substrate hydrolysis assay, factor IXa. It counts as biochemical. An outline of the steps:
(§1)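 Chromogenic substrate hydrolysis with human plasma enzymes, substrate level set from its KM. Enzyme and substrate in well: thrombin 6 nM with Spectrozyme TH 50 µM; factor Xa 1.09 nM with Spectrozyme FXa 125 µM; factor XIIa 5 nM with Spectrozyme FXIIa 125 µM; factor IXa 89 nM with Spectrozyme FIXa 850 µM. Residual activity read spectrophotometrically at six or more serial test compound dilutions, then dose–response fitted.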

For the next test, the system named is human whole blood. As to the kind of experiment: Thromboelastography. An outline of the steps:
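Thromboelastography at 37 °C: 200 mM CaCl2 stock placed in cup, then sodium-citrated human whole blood containing test compound or water added to recalcify. The cup oscillated through 4°45′ at 0.1 Hz. R, α, maximum amplitude (MA) and shear elastic modulus G were recorded automatically, with G = 5000 × MA/(100 − MA).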

A further test has as its target thrombin (Homo sapiens, UniProt P00734). Put plainly: Chromogenic substrate hydrolysis assay, thrombin. It counts as biochemical. An outline of the steps:
as §1

Test [3] concerns the target T1, human FXIa (Homo sapiens, UniProt P03951). As to the kind of experiment: Competitive inhibition of FXIa by 6 in the presence of UFH. It counts as biochemical.
For test [4], the system named is FXIa Catalytic Domain (FXIa-CD). Put plainly: Michaelis-Menten kinetics of S-2366 hydrolysis by FXIa catalytic domain. It counts as biochemical, human.
Test [5] deals with T1, human FXIa. As to the kind of experiment: Inhibition of FXIa activation of FIX. It counts as biochemical. The following applies: 6 at 3 µM, FIX 0.5 µM, after 120 min of incubation.
The target in the next test is FXIa Wild Type (Homo sapiens, UniProt P03951). Put plainly: Michaelis-Menten kinetics of S-2366 hydrolysis by wild-type FXIa. It counts as biochemical.
For the next test, the target named is factor VIIa (Homo sapiens, UniProt P08709). As to the kind of experiment: Chromogenic substrate hydrolysis assay, factor VIIa. It counts as biochemical. The following applies: NI = no inhibition observed up to 3.7 mg/mL. The gist of the method: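 Plasma-derived human factor VIIa (8 nM) with 40 nM recombinant tissue factor and Spectrozyme factor VIIa substrate (1000 µM, in well; level chosen from KM). Residual activity was read spectrophotometrically across six or more serially diluted test compound concentrations to build an inhibition profile for IC50.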

The target of the next test is bovine chymotrypsin (Bos taurus, UniProt P00766). Put plainly: Chromogenic substrate hydrolysis assay, chymotrypsin. It counts as biochemical. As to conditions: NI = no inhibition observed up to 1.8 mg/mL. The gist of the method:
(§2)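 Digestive protease counter-screen: bovine trypsin 72.5 ng/mL with S-2222 80 µM, or bovine α-chymotrypsin 500 ng/mL with Spectrozyme CTY 240 µM (in-well levels; substrate chosen from KM). Fractional residual activity was measured spectrophotometrically at six or more serially diluted test compound concentrations, profiled for IC50.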

The target of a further test is T2, bovine trypsin (Bos taurus, UniProt P00760).
T2 sequence (P00760 24-246): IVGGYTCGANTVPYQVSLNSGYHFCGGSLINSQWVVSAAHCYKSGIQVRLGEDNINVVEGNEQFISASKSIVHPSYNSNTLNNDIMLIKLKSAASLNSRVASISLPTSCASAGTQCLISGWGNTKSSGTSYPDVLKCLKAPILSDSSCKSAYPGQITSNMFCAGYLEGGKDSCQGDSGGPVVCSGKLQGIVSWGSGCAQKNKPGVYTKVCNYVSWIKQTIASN
Put plainly: Chromogenic substrate hydrolysis assay, trypsin. As to conditions: NI = no inhibition observed up to 1.8 mg/mL. It counts as biochemical. The gist of the method: as §2

Another test concerns the target T3, factor XIIa (Homo sapiens, UniProt P00748).
T3 sequence (P00748 373-615 limits assumed): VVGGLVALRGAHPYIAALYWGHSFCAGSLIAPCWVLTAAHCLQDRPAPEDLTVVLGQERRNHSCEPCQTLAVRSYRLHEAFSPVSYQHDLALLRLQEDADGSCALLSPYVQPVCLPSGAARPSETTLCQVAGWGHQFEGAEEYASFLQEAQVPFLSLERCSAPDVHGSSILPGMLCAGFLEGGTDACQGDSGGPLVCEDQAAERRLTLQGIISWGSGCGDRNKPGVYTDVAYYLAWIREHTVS
T3 sequence (P00748 20-372 partner limits assumed): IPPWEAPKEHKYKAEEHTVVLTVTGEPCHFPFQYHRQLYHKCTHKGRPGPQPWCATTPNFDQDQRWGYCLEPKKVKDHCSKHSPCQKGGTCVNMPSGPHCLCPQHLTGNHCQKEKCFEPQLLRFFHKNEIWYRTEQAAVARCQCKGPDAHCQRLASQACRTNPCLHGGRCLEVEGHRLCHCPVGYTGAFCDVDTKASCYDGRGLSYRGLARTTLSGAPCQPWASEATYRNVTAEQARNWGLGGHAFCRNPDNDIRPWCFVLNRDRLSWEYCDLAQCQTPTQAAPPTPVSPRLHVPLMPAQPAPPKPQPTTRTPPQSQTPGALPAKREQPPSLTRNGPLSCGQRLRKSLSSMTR
As to the kind of experiment: Chromogenic substrate hydrolysis assay, factor XIIa. It counts as biochemical. The gist of the method: as §1

Setting [6] is: 6 over the concentration range of 0–280 µg/mL.

For orientation: IC50 means the midpoint of a concentration-inhibition curve.

“And” between values parts separate entries of the source, which are not always exact repeats. Equal entries are not always repeated.

Sequence of human factor XIa (P03951 19-387 limits assumed): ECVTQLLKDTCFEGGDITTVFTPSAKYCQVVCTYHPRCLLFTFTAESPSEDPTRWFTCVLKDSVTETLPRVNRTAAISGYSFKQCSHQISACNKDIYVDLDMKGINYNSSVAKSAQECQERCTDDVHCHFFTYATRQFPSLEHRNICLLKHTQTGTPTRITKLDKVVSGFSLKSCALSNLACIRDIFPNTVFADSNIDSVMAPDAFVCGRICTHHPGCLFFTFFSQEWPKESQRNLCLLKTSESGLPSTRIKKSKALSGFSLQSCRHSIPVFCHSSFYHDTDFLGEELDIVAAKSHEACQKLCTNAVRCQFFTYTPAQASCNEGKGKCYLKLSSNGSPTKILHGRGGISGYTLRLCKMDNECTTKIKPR
Sequence of human factor XIa (P03951 388-625 limits assumed): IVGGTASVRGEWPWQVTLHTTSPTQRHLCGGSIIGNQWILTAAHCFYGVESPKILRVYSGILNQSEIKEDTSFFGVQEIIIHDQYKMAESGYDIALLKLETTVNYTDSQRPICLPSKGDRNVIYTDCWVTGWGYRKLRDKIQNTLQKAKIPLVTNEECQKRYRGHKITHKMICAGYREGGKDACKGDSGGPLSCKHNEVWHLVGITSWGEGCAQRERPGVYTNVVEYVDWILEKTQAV
Sequence of FXIa Wild Type (P03951 19-387 limits assumed): as the sequence (P03951 19-387 limits assumed) above
Sequence of FXIa Wild Type (P03951 388-625 limits assumed): as the sequence (P03951 388-625 limits assumed) above
T1 sequence (P03951 19-387 limits assumed): as the sequence (P03951 19-387 limits assumed) above
T1 sequence (P03951 388-625 limits assumed): as the sequence (P03951 388-625 limits assumed) above
Sequence of factor VIIa (P08709 213-466 limits assumed): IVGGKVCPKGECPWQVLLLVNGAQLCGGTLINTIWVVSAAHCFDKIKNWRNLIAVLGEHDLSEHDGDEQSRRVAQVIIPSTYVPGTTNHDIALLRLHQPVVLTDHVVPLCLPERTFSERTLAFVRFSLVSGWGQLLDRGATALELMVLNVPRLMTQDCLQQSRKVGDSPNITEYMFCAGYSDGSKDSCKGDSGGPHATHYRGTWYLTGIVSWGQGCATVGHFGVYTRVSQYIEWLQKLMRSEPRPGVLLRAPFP
Sequence of factor VIIa (P08709 61-212 limits assumed): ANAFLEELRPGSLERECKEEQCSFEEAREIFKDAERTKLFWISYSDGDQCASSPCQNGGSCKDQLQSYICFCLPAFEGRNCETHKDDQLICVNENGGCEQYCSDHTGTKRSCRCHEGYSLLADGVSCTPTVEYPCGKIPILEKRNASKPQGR
Sequence of factor VIIa (P13726 33-295 partner): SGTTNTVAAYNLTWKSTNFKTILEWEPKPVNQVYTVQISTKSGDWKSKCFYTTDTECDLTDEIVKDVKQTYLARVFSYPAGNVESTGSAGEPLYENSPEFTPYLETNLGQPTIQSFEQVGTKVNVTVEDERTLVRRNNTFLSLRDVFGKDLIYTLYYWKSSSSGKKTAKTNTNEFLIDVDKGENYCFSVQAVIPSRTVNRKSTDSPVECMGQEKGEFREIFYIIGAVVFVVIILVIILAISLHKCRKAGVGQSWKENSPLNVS
Sequence of factor IXa (P00740 227-461 limits assumed): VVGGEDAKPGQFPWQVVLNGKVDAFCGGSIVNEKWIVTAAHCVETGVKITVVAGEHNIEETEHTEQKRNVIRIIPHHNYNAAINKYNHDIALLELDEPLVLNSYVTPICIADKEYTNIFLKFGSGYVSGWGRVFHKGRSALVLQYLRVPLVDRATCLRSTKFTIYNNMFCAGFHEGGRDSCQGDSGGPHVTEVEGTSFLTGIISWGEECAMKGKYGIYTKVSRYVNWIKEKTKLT
Sequence of factor IXa (P00740 47-191 limits assumed): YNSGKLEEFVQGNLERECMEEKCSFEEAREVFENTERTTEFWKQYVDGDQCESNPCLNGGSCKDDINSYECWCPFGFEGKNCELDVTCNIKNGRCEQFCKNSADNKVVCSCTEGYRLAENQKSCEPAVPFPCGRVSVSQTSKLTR

In the case of `COc1cc([C@H]2Oc3cc([C@H]4Oc5cc(OS(=O)(=O)[O-])cc(O)c5C(=O)[C@@H]4OS(=O)(=O)[O-])ccc3O[C@@H]2COS(=O)(=O)[O-])ccc1OS(=O)(=O)[O-].[Na+].[Na+].[Na+].[Na+]` [Molecule 2, sulfated silibinin], the “concentration required for a 2-fold increase in PT” value in the test with human plasma [1] is reported as “much higher”. Further, the “concentration required for a 2-fold increase in APTT” value in the test on human plasma [2] is reported as “much higher”.
For the compound `O=C(/C=C/c1ccc(OS(=O)(=O)[O-])c(OS(=O)(=O)[O-])c1)O[C@@H]1C[C@](O)(C(=O)[O-])C[C@@H](OS(=O)(=O)[O-])[C@H]1OS(=O)(=O)[O-].[Na+].[Na+].[Na+].[Na+].[Na+]` [Molecule 4, sulfated chlorogenic acid], in the test on human plasma [1], the “concentration required for a 2-fold increase in PT” value was “much higher”. Moreover, the “concentration required for a 2-fold increase in APTT” value in the test on human plasma [2] was “much higher”.
As to `O=C(OC[C@H]1O[C@@H](OC(=O)c2cc(O)c(O)c(O)c2)[C@H](OC(=O)c2cc(O)c(O)c(O)c2)[C@@H](OC(=O)c2cc(O)c(O)c(O)c2)[C@@H]1OC(=O)c1cc(O)c(O)c(O)c1)c1cc(O)c(O)c(O)c1` [Molecule 5, pentagalloyl glucopyranoside, reference compound], the “inhibition of FXIa proteolytic activity” value on human factor XIa (highest concentration tested (300 µM)) was “completely inactive”.
With `O=C(OC[C@H]1O[C@@H](OC(=O)c2cc(OS(=O)(=O)[O-])c(O)c(OS(=O)(=O)[O-])c2)[C@H](OC(=O)c2cc(OS(=O)(=O)[O-])c(O)c(OS(=O)(=O)[O-])c2)[C@@H](OC(=O)c2cc(OS(=O)(=O)[O-])c(O)c(OS(=O)(=O)[O-])c2)[C@@H]1OC(=O)c1cc(OS(=O)(=O)[O-])c(O)c(OS(=O)(=O)[O-])c1)c1cc(OS(=O)(=O)[O-])c(O)c(OS(=O)(=O)[O-])c1.[Na+].[Na+].[Na+].[Na+].[Na+].[Na+].[Na+].[Na+].[Na+].[Na+]` [Molecule 6, sulfated pentagalloylglucoside], the HS at factor IXa was 2.2 ± 0.6; on human FXIa [3] (UFH 0 µM), 1.3 ± 0.1; at human FXIa [3] (UFH 0.13 µM) it was 1.4 ± 0.2; at human FXIa [3] (UFH 3.33 µM), 1.7 ± 0.2; at human FXIa [3] (UFH 33.3 µM), 4.0 ± 0.9; at factor XIIa, 3.0 ± 1.8. Also, the “G (shear elastic modulus strength)” value in the test with human whole blood (6 at 20 µg/mL) was 8.2 × 10^3 kDynes/cm^3; in the test on human whole blood (6 at 135 µg/mL), 5.0 × 10^3 kDynes/cm^3; with human whole blood (6 at 190 µg/mL) it was 3.8 × 10^3 kDynes/cm^3; in the test on human whole blood (6 at 280 µg/mL), 0.9 × 10^3 kDynes/cm^3. The “reduction of G” value with human whole blood (setting [6]) was around 8 fold. Also, the “reduction of MA” value with human whole blood (setting [6]) is reported as ~ 4 fold. Besides, the IC50 is 0.612 µM against human factor XIa; 16 µM on human FXIa [3]; “no inhibition” against factor VIIa; “no inhibition” against bovine chymotrypsin; “no inhibition” at bovine trypsin. Further, the “selectivity for FXIa over other relevant enzymes” value at human factor XIa is “at least 200 fold”. Also, the “HS (Hill slope)” value at human factor XIa (S-2366 hydrolysis, pH 7.4, 37 °C) is reported as 1.3 ± 0.1. The ΔY on thrombin is 83 ± 10. Further, the “concentration required for a 2-fold increase in PT” value with human plasma [1] is 298 µg/mL. For the same compound, the “retention of inhibitory potency with the catalytic domain of FXIa” value in [4] was ~ 100%. The “decrease of VMAX” value in [4] (6 from 0 to 5.0 µg/mL) is reported as around 5 fold. The VMAX in test [4] ([6] 0.5 µg/mL) is 53.9 ± 1.4 mAU/min; on FXIa Wild Type ([6] 0.005 µg/mL), 93.7 ± 3.2 mAU/min; on FXIa Wild Type ([6] 0.5 µg/mL), 74.6 ± 2.6 mAU/min; on FXIa Wild Type ([6] 2.5 µg/mL), 56.9 ± 1.5 mAU/min; at FXIa Wild Type ([6] 5.0 µg/mL), 32.3 ± 2.1 mAU/min; at FXIa Wild Type ([6] 50.0 µg/mL), 17.2 mAU/min and 17.2 ± 1.2 mAU/min. Besides, the “formation of FIXaβ” value at human FXIa [5] is “not detectable”. Besides, in the test with human plasma [2] (molar basis), the “less effective than enoxaparin at molar levels” value turned out to be 36 fold.
